Data published in ChEMBL document CHEMBL2163204, “Synthesis and nicotinic acetylcholine receptor in vitro and in vivo pharmacological properties of 2'-fluoro-3'-(substituted phenyl)deschloroepibatidine analogues of 2'-fluoro-3'-(4-nitrophenyl)deschloroepibatidine” (J Med Chem, 2012).

Assays:
[1] = biological target: Neuronal acetylcholine receptor subunit alpha-7 (Rattus norvegicus) (UniProt Q05941); assay: Agonist activity at rat alpha7 nAChR expressed in Xenopus laevis oocytes at 100 uM after 2 to 6 days by two electrode voltage clamp assay relative to acetylcholine; type: functional, cell-based; details: Oocyte
How it was run: (§1)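 Two-electrode voltage clamp on Xenopus oocytes injected with rat subunit cRNA (α3β4 at 1:1 molar ratio), incubated at 19 °C in modified Barth's saline (pH 7.6). Oocytes perfused with ND96 (pH 7.5) at 20–25 °C. 100 µM compound applied for 15 s (α3β4) or 5 s (α7), 3-min washes. Response compared with the mean of three preceding ACh applications and expressed as % of maximal ACh response.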

Mus musculus [2] = assay: Antinociception activity in sc dosed mouse assessed as reaction time taken for jumping or licking paws after 5 mins by hot plate method
[3] = biological target: T1, Neuronal acetylcholine receptor; alpha4/beta2 (Rattus norvegicus) (UniProt P09483+P12390); assay: Agonist activity at rat alpha4beta2 nAChR expressed in Xenopus laevis oocytes at 100 uM after 2 to 6 days by two electrode voltage clamp assay relative to acetylcholine; type: functional, cell-based; details: Oocyte
Mus musculus [4] = assay: Effect on spontaneous locomotor activity in sc dosed mouse after 5 mins by photocell based method; type: functional
How it was run: (§2)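 Mice put into photocell activity cages 5 min after s.c. saline or compound. Beam interruptions counted over the next 10 min.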

Mus musculus [5] = assay: Antinociception activity in sc dosed mouse after 5 mins by tail-flick method
[6] = biological target: T2, Neuronal acetylcholine receptor; alpha3/beta4 (Rattus norvegicus) (UniProt P04757+P12392); assay: Agonist activity at rat alpha3beta4 nAChR expressed in Xenopus laevis oocytes at 100 uM after 2 to 6 days by two electrode voltage clamp assay relative to acetylcholine; type: functional, cell-based; details: Oocyte; how it was run: as §1
Mus musculus [7] = assay: Effect on hypothermia in sc dosed mouse assessed as variation in rectal temperature measured after 30 mins by thermister probe based method; type: functional; details: 0.5 h
How it was run: (§3)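 Rectal temperature measured by thermistor probe inserted 24 mm, before and 30 min after s.c. saline or compound. Change computed for each mouse. Room temperature 21–24 °C.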

Mus musculus [8] = assay: Antinociception activity in mouse assessed as reaction time taken for jumping or licking paws at 10 mg/kg, sc after 5 mins by hot plate method; type: functional; details: route subcutaneous
How it was run: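 Mice placed on a 55 °C hot plate; latency is time to jump or paw-lick. Two baseline latencies taken at least 10 min apart. Tested 5 min after s.c. dosing. %MPE computed with a 40 s maximum. Eight mice per dose.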

[9] = biological target: T1, Neuronal acetylcholine receptor; alpha4/beta2 (Rattus norvegicus); assay: Antagonist activity at rat alpha4beta2 nAChR expressed in Xenopus laevis oocytes assessed as inhibition of acetylcholine-induced response at 100 uM after 2 to 6 days by two electrode voltage clamp assay; type: functional, cell-based; details: Oocyte
How it was run: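 Xenopus oocytes expressing rat nAChRs (α4β2 and α3β4 subunits injected at 1:1), recorded by two-electrode voltage clamp in ND96 (pH 7.5) at 20–25 °C. Current compared with the mean of three preceding ACh-alone responses and given as % remaining.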

[10] = biological target: Neuronal acetylcholine receptor subunit alpha-7 (Rattus norvegicus) (UniProt Q05941); assay: Antagonist activity at rat alpha7 nAChR expressed in Xenopus laevis oocytes assessed as inhibition of acetylcholine-induced response at 100 uM after 2 to 6 days by two electrode voltage clamp assay; type: functional, cell-based; details: Oocyte
[11] = biological target: Neuronal acetylcholine receptor; alpha4/beta2 (Rattus norvegicus, UniProt P09483+P12390); assay: Antagonist activity at rat alpha4beta2 nAChR expressed in Xenopus laevis oocytes assessed as inhibition of acetylcholine-induced response after 2 to 6 days by two electrode voltage clamp assay; type: functional, cell-based, Oocyte
Mus musculus [12] = assay: Antagonist activity in sc dosed mouse assessed as inhibition of nicotine-induced antinociception after 5 mins by hot plate method; type: functional
Mus musculus [13] = assay: Effect on spontaneous locomotor activity in mouse at 10 mg/kg, sc after 5 mins by photocell based method; type: functional; details: route subcutaneous; how it was run: as §2
[14] = biological target: Neuronal acetylcholine receptor; alpha3/beta4 (Rattus norvegicus, UniProt P04757+P12392); assay: Antagonist activity at rat alpha3beta4 nAChR expressed in Xenopus laevis oocytes assessed as inhibition of acetylcholine-induced response after 2 to 6 days by two electrode voltage clamp assay; type: functional, cell-based, Oocyte
Mus musculus [15] = assay: Effect on hypothermia in mouse assessed as variation in rectal temperature at 10 mg/kg, sc measured after 30 mins by thermister probe based method; type: functional; details: route subcutaneous; how it was run: as §3
[16] = biological target: T3, Neuronal acetylcholine receptor subunit alpha-7 (Rattus norvegicus, UniProt Q05941); assay: Antagonist activity at rat alpha7 nAChR expressed in Xenopus laevis oocytes assessed as inhibition of acetylcholine-induced response after 2 to 6 days by two electrode voltage clamp assay; type: functional, cell-based, Oocyte
[17] = biological target: T2, Neuronal acetylcholine receptor; alpha3/beta4 (Rattus norvegicus); assay: Antagonist activity at rat alpha3beta4 nAChR expressed in Xenopus laevis oocytes assessed as inhibition of acetylcholine-induced response at 100 uM after 2 to 6 days by two electrode voltage clamp assay; type: functional, cell-based; details: Oocyte
How it was run: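 Xenopus oocytes expressing rat nAChRs (α4β2 and α3β4 subunits injected at 1:1), recorded by two-electrode voltage clamp in ND96 (pH 7.5) at 20–25 °C. […] Current compared with the mean of three preceding ACh-alone responses and given as % remaining.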

[18] = biological target: T3, Neuronal acetylcholine receptor subunit alpha-7; assay: Displacement of [125I]iodoMLA from rat cerebral cortex alpha7 nAChR at 50 nM incubated for 2 hrs by microplate scintillation assay; type: tissue-based
How it was run: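 Rat cerebral cortex membranes (3 mg wet weight) in Tris assay buffer pH 7.4. Run in triplicate, 2 h on ice. Nonspecific binding with 300 µM (–)-nicotine. Filtered onto BSA-presoaked GF/B and counted by microplate scintillation.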

[19] = Displacement of [3H]epibatidine from rat cerebral cortex alpha4beta2* nAChR incubated for 4 hrs by liquid scintillation assay; type: tissue-based
How it was run: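 Washed rat cerebral cortex membranes (3 mg wet weight) in 50 mM Tris pH 7.4 with 120 mM NaCl, 5 mM KCl, 2 mM CaCl2, 1 mM MgCl2. 4 h at room temperature. Nonspecific binding with 300 µM (–)-nicotine. Filtration on PEI-soaked GF/B. Ki from IC50 by Cheng–Prusoff.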

Mus musculus [20] = assay: Antagonist activity in sc dosed mouse assessed as inhibition of nicotine-induced antinociception after 5 mins by tail flick method; type: functional
Mus musculus [21] = assay: Antinociception activity in mouse at 10 mg/kg, sc after 5 mins by tail-flick method; type: functional; details: route subcutaneous
How it was run: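 Mouse tail-flick: baseline latency 2–4 s, 10 s cutoff, tested 5 min after s.c. injection. %MPE = (test−control)/(10−control)×100. Eight to twelve mice per dose.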

Mus musculus [22] = assay: Antagonist activity in mouse assessed as inhibition of nicotine-induced antinociception at 10000 ug/kg, sc after 5 mins by hot plate method; type: functional
Mus musculus [23] = assay: Antagonist activity in mouse assessed as inhibition of nicotine-induced antinociception at 2000 ug/kg, sc after 5 mins by hot plate method; type: functional

Neuronal acetylcholine receptor subunit alpha-7 (Rattus norvegicus), sequence (Q05941 whole entry, the tested form may be a part): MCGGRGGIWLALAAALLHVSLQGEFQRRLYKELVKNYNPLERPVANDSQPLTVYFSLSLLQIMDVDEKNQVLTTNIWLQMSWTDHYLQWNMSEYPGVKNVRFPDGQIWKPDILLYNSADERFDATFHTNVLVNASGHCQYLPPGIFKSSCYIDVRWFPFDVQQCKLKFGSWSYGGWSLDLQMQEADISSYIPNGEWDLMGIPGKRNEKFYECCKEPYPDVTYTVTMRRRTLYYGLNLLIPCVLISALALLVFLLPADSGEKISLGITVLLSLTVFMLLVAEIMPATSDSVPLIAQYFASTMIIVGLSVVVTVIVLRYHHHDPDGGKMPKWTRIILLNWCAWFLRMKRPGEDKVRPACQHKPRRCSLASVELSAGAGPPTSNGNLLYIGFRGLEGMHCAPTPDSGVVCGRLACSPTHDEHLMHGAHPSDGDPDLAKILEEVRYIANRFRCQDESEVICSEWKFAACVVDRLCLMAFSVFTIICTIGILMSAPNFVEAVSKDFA
T3 sequence (Q05941 whole entry): as the sequence (Q05941 whole entry, the tested form may be a part) above
Neuronal acetylcholine receptor; alpha3/beta4, sequence (P04757 whole entry): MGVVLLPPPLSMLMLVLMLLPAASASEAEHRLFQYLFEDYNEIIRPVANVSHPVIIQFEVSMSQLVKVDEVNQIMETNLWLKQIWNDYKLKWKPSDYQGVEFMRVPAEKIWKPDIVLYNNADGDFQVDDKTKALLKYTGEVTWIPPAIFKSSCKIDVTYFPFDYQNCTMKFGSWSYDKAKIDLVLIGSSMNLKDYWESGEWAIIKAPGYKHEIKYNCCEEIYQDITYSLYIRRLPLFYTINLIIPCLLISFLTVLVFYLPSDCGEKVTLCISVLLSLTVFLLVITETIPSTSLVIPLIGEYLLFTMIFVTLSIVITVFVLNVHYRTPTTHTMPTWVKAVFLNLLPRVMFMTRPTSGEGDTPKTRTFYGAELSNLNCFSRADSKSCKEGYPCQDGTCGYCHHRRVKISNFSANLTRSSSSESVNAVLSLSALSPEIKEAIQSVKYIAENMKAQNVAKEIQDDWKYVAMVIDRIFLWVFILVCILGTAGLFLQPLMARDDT
Neuronal acetylcholine receptor; alpha3/beta4, sequence (P12392 whole entry): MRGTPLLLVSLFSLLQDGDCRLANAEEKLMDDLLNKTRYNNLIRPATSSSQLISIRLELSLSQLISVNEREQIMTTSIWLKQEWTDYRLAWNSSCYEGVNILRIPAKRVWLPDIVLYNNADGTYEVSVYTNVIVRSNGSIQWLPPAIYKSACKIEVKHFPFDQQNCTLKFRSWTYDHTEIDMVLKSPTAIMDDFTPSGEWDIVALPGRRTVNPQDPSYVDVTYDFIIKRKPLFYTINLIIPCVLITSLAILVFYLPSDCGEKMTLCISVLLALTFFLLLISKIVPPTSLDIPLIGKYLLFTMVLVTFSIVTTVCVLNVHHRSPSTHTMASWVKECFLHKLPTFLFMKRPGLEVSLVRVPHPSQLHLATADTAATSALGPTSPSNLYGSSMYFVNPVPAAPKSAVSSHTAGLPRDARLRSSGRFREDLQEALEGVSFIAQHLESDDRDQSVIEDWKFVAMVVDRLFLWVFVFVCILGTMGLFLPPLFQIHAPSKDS
Neuronal acetylcholine receptor; alpha4/beta2, sequence (P09483 whole entry): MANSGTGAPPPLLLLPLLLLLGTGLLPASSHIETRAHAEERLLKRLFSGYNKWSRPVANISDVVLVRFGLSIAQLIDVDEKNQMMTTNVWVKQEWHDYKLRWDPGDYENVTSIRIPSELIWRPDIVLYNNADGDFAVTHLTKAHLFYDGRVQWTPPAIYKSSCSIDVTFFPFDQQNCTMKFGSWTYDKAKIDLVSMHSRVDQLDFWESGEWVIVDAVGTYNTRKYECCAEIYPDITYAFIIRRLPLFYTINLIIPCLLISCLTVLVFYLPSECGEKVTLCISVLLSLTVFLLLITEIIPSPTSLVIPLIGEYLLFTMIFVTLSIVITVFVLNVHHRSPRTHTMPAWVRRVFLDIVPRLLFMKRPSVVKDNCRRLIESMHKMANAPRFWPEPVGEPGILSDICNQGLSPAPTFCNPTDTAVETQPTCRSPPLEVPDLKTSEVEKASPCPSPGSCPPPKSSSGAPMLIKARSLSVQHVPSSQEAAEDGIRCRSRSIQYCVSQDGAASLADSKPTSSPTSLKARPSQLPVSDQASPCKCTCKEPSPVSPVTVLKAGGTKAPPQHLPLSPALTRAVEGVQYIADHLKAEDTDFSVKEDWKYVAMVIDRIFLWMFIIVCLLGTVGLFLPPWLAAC
Neuronal acetylcholine receptor; alpha4/beta2, sequence (P12390 whole entry): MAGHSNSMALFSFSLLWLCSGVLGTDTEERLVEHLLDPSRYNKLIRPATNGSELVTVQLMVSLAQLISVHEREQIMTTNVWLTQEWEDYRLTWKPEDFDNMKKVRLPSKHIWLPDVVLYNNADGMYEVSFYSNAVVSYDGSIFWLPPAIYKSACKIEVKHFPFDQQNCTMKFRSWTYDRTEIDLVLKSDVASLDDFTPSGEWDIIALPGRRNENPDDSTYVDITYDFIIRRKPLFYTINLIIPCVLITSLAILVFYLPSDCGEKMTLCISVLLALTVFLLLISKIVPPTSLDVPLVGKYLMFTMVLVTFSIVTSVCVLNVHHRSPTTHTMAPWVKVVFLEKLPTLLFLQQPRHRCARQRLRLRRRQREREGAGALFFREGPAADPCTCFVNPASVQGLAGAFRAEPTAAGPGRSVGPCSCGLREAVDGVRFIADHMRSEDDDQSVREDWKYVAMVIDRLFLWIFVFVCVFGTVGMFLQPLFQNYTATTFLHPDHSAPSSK

SMILES	%max [1] [%]	%max [3] [%]	ED50 (Mus musculus [4]) [mg/kg]	%max [6] [%]	ED50 (Mus musculus [7]) [mg/kg]	Activity (Mus musculus [8]) [%]	inhibition [9] [%]	inhibition [10] [%]	IC50 [11] [nM]	AD50 (Mus musculus [12]) [mg/kg]	Activity (Mus musculus [13]) [%]	IC50 [14] [nM]	Activity (Mus musculus [15]) [%]	IC50 [16] [nM]	inhibition [17] [%]	Ki [18] [nM]	Ki [19] [nM]	AD50 (Mus musculus [20]) [mg/kg]	Activity (Mus musculus [21]) [%]	also measured
Clc1ccc([C@H]2CC3CCC2N3)cn1 (mixture of isomers)	150	131	0.001	97	0.004	–	–	–	–	–	–	–	–	–	–	–	–	–	–	ED50 (Mus musculus [2]): 0.004 mg/kg; ED50 (Mus musculus [5]): 0.006 mg/kg
Fc1ncc(C2CC3CCC2N3)cc1-c1ccc(C(F)(F)F)cc1 (racemic)	4	0	–	0	–	6	8	3	6000	6	5	5000	0	4000	4	> 2000	0.44	–	–	–
CS(=O)(=O)c1ccc(-c2cc(C3CC4CCC3N4)cnc2F)cc1 (racemic)	3	0	–	0	–	1	–	33	2800	2.6	12	11000	1	–	25	–	0.17	0.018	6	–
NS(=O)(=O)c1ccc(-c2cc(C3CC4CCC3N4)cnc2F)cc1 (racemic)	1.8	0	–	0	–	19	4	18	–	1	5	–	0	–	5	> 2000	0.94	0.0009	–	–
O=S(=O)(c1ccc(-c2cc(C3CC4CCC3N4)cnc2F)cc1)C(F)(F)F (racemic)	1.8	0	4.2	1.9	–	–	7	42	–	–	–	–	0	–	15	> 2000	0.03	1.6	3	inhibition in vivo at 10 mg/kg (Mus musculus [22]): 50%
NC(=O)c1ccc(-c2cc(C3CC4CCC3N4)cnc2F)cc1 (racemic)	17	3.5	–	8	4.2	60	6	54	1500	–	–	35000	–	35000	36	1870	0.12	0.009	16	inhibition in vivo at 2 mg/kg (Mus musculus [23]): 1%
O=[N+]([O-])c1ccc(-c2cc(C3CC4CCC3N4)cnc2F)cc1 (racemic)	6	0	0.22	4	0.21	–	6	55	3200	0.12	–	7900	–	32000	9	> 2000	0.009	0.003	5	–
N#Cc1ccc(-c2cc(C3CC4CCC3N4)cnc2F)cc1 (racemic)	3	0	–	6	–	18	8	49	11000	–	0	7000	0	98000	17	> 2000	0.19	–	4	inhibition in vivo at 10 mg/kg (Mus musculus [22]): 24%
c1cnc2cc3c(cc2n1)[C@@H]1CNC[C@H]3C1 [VARENICLINE]	74	13	2.1	66	2.8	10	38	–	–	0.47	–	–	–	–	–	–	–	0.0002	11	–
